In ChEMBL document CHEMBL3414425, “Synthesis and biological evaluation of new imidazo[2,1-b][1,3,4]thiadiazole-benzimidazole derivatives” (Eur J Med Chem, 2015):
Converted amounts (≈) assume the structure as drawn. The source made the active and inactive calls. The calls are words filed in the database; no cut-off is given here.

Experiments:
Pseudomonas aeruginosa [1] = assay: Antibacterial activity against Pseudomonas aeruginosa at 0.5 mg/ml incubated for 18 hrs by well plate technique; assay type: functional; conditions: for zone of inhibition at 500 µg/mL: read-out: DIZ
In short: (§1)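 Bacteria kept on nutrient agar at 37 °C, grown statically in nutrient broth (start ~10-100 cfu/mL) at 37 °C for 18-24 h. Suspensions diluted in saline and spread on nutrient agar, then wells cut with a cork borer. Compound in DMSO at 1 or 0.5 mg/mL added to wells, 37 °C, 18 h. Inhibition zone diameter measured minus DMSO value; triplicate; streptomycin standard.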

Staphylococcus aureus [2] = assay: Antibacterial activity against Staphylococcus aureus at 1 mg/ml incubated for 18 hrs by well plate technique; assay type: functional; conditions: for zone of inhibition at 1000 µg/mL: read-out: DIZ; in short: as §1
Pseudomonas aeruginosa [3] = assay: Antibacterial activity against Pseudomonas aeruginosa at 1 mg/ml incubated for 18 hrs by well plate technique; assay type: functional; conditions: for zone of inhibition at 1000 µg/mL: read-out: DIZ; in short: as §1
Aspergillus flavus [4] = assay: Antifungal activity against Aspergillus flavus at 0.5 mg/ml incubated for 3 days; assay type: functional; conditions: for zone of inhibition at 500 µg/mL: 72 h, read-out: IZ
In short: (§2)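 Well plate method on potato dextrose agar. Fungal stock suspended in distilled water with Tween 80 and swabbed over plates. Samples in DMSO at 1 and 0.5 mg/mL added to wells, incubated 25 °C for 3 days, then scored for inhibition zones; fluconazole standard.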

Salmonella typhi [5] = assay: Antibacterial activity against Salmonella typhi at 1 mg/ml incubated for 18 hrs by well plate technique; assay type: functional, Salmonella enterica subsp. enterica serovar Typhi; conditions: for zone of inhibition at 1000 µg/mL: Salmonella enterica, read-out: DIZ; for diameter of the inhibition zone (DIZ): Salmonella enterica subsp. enterica serovar Typhi
In short: (§3)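 Well diffusion on nutrient agar; strains kept on nutrient agar at 37 °C, grown statically in nutrient broth 18-24 h at 37 °C, diluted in saline, 0.1 ml spread per plate. Compounds in DMSO at 1 and 0.5 mg/mL added to cork-bored wells; 18 h at 37 °C. Inhibition zone diameter measured, DMSO value subtracted; triplicate; streptomycin reference.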

[6] = Antioxidant activity assessed as DPPH radical scavenging activity incubated for 10 mins by UV-visible spectrometry; assay type: physicochemical
In short: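 DPPH free-radical scavenging; absorbance read at 517 nm against a methanol blank. % scavenging = (A control − A sample)/A control × 100.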

[7] = system: Mycobacterium tuberculosis; assay: Antitubercular activity against Mycobacterium tuberculosis H37Rv ATCC 27294/XDR-TB incubated for 28 days by agar dilution method; assay type: functional; conditions: 672 h
In short: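 Agar dilution: two-fold dilutions in Middlebrook 7H11 agar with OADC. Inoculum from fresh 7H11/OADC slants adjusted to 1 mg/mL wet weight in 0.05% Tween 80 saline, diluted 10^-2 (~10⁷ cfu/mL); 5 µL spotted per tube. Incubated 37 °C; MIC, lowest concentration fully inhibiting growth, read after 28 days, in triplicate.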

[8] = system: Chrysosporium keratinophilum; assay: Antifungal activity against Chrysosporium keratinophilum at 1 mg/ml incubated for 3 days; assay type: functional; conditions: for zone of inhibition at 1000 µg/mL: 72 h, read-out: IZ; in short: as §2
Aspergillus flavus [9] = assay: Antifungal activity against Aspergillus flavus at 1 mg/ml incubated for 3 days; assay type: functional; conditions: for zone of inhibition at 1000 µg/mL: 72 h, read-out: IZ; in short: as §2
Escherichia coli [10] = assay: Antibacterial activity against Escherichia coli at 1 mg/ml incubated for 18 hrs by well plate technique; assay type: functional; conditions: for zone of inhibition at 1000 µg/mL: read-out: DIZ; in short: as §1
[11] = Cytotoxicity against African green monkey Vero cells assessed as growth inhibition at 62.5 ug/ml after 72 hrs by MTT assay; assay type: cell-based; conditions: chlorocebus sabaeus, read-out: GI
In short: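 Vero cells grown in MEM + 10% FBS at 37 °C, 5% CO2. Seeded ~10,000 cells/well, 24 h to a partial monolayer. Compounds in DMSO diluted in MEM + 2% FBS (1 mg/ml stock, two-fold dilutions) for 72 h. MTT 3 h, formazan dissolved in propanol, A540. % inhibition = 100 − (mean OD test/mean OD control × 100).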

Salmonella typhi [12] = assay: Antibacterial activity against Salmonella typhi at 0.5 mg/ml incubated for 18 hrs by well plate technique; assay type: functional, Salmonella enterica subsp. enterica serovar Typhi; conditions: for zone of inhibition at 500 µg/mL: Salmonella enterica, read-out: DIZ; for diameter of the inhibition zone (DIZ): Salmonella enterica subsp. enterica serovar Typhi; in short: as §3
Candida albicans [13] = assay: Antifungal activity against Candida albicans at 0.5 mg/ml incubated for 3 days; assay type: functional; conditions: for zone of inhibition at 500 µg/mL: 72 h, read-out: IZ; in short: as §2
Candida albicans [14] = assay: Antifungal activity against Candida albicans at 1 mg/ml incubated for 3 days; assay type: functional; conditions: for zone of inhibition at 1000 µg/mL: 72 h, read-out: IZ; in short: as §2
[15] = system: Chrysosporium keratinophilum; assay: Antifungal activity against Chrysosporium keratinophilum at 0.5 mg/ml incubated for 3 days; assay type: functional; conditions: for zone of inhibition at 500 µg/mL: 72 h, read-out: IZ; in short: as §2
Staphylococcus aureus [16] = assay: Antibacterial activity against Staphylococcus aureus at 0.5 mg/ml incubated for 18 hrs by well plate technique; assay type: functional; conditions: for zone of inhibition at 500 µg/mL: read-out: DIZ; in short: as §1
Escherichia coli [17] = assay: Antibacterial activity against Escherichia coli at 0.5 mg/ml incubated for 18 hrs by well plate technique; assay type: functional; conditions: for zone of inhibition at 500 µg/mL: read-out: DIZ; in short: as §1

SMILES | zone of inhibition at 500 µg/mL (Pseudomonas aeruginosa [1]) [mm] | zone of inhibition at 1000 µg/mL (Staphylococcus aureus [2]) [mm] | zone of inhibition at 1000 µg/mL (Pseudomonas aeruginosa [3]) [mm] | zone of inhibition at 500 µg/mL (Aspergillus flavus [4]) [mm] | zone of inhibition at 1000 µg/mL (Salmonella typhi [5]) [mm] | inhibition (INH) [6] [%] | MIC [7] [µg/mL] | zone of inhibition at 1000 µg/mL [8] [mm] | zone of inhibition at 1000 µg/mL (Aspergillus flavus [9]) [mm] | zone of inhibition at 1000 µg/mL (Escherichia coli [10]) [mm] | inhibition at 72 h, 62.5 ug/ml [11] [%] | zone of inhibition at 500 µg/mL (Salmonella typhi [12]) [mm] | zone of inhibition at 500 µg/mL (Candida albicans [13]) [mm] | zone of inhibition at 1000 µg/mL (Candida albicans [14]) [mm] | zone of inhibition at 500 µg/mL [15] [mm] | zone of inhibition at 500 µg/mL (Staphylococcus aureus [16]) [mm] | zone of inhibition at 500 µg/mL (Escherichia coli [17]) [mm] | inhibition zone (IZ) (Aspergillus flavus [4]) | inhibition zone (IZ) [8] | inhibition zone (IZ) (Aspergillus flavus [9]) | further results
Cc1ccc(-c2nn3c(-c4nc5cc([N+](=O)[O-])ccc5[nH]4)c(-c4ccc(F)cc4)nc3s2)cc1 | 2 | 4 | 3 | 2 | 4 | 22.3 | 6.25 (≈ 13.3 µM) | 4 | 5 | 4 | 10.5 | 1 | 2 | 5 | 2 | 2 | 2 |  |  |  | 
Cc1ccc(-c2nc3sc(C)nn3c2-c2nc3ccccc3[nH]2)cc1 | 2 | 5 | 3 |  | 6 | 28.6 | 3.12 (≈ 9.05 µM) |  |  | 5 | 5.03 |  |  |  |  | 3 | 2 | inactive | inactive | inactive | diameter of the inhibition zone (DIZ) (Salmonella typhi [12]): inactive; inhibition zone (IZ) (Candida albicans [13]): inactive; inhibition zone (IZ) (Candida albicans [14]): inactive; inhibition zone (IZ) [15]: inactive
Cc1nn2c(-c3nc4cc(Cl)ccc4[nH]3)c(-c3ccc(Cl)cc3)nc2s1 | 1 | 3 | 4 | 1 | 4 | 78.8 | 3.12 (≈ 7.81 µM) | 5 | 3 | 4 | 7.12 | 2 | 2 | 4 | 3 | 2 | 2 |  |  |  | 
COc1ccc(-c2nc3sc(C)nn3c2-c2nc3ccccc3[nH]2)cc1 |  |  |  |  |  | 21.4 | 6.25 (≈ 17.3 µM) |  |  |  | 7.1 |  |  |  |  |  |  | inactive | inactive | inactive | diameter of the inhibition zone (DIZ) (Pseudomonas aeruginosa [1]): inactive; diameter of the inhibition zone (DIZ) (Staphylococcus aureus [2]): inactive; diameter of the inhibition zone (DIZ) (Pseudomonas aeruginosa [3]): inactive; diameter of the inhibition zone (DIZ) (Salmonella typhi [5]): inactive; diameter of the inhibition zone (DIZ) (Escherichia coli [10]): inactive; diameter of the inhibition zone (DIZ) (Salmonella typhi [12]): inactive; inhibition zone (IZ) (Candida albicans [13]): inactive; inhibition zone (IZ) (Candida albicans [14]): inactive; inhibition zone (IZ) [15]: inactive; diameter of the inhibition zone (DIZ) (Staphylococcus aureus [16]): inactive; diameter of the inhibition zone (DIZ) (Escherichia coli [17]): inactive
Cc1ccc(-c2nc3sc(-c4ccc(Cl)cc4)nn3c2-c2nc3ccccc3[nH]2)cc1 | 1 | 4 | 4 | 3 | 5 | 45.7 | 3.12 (≈ 7.07 µM) | 5 | 5 | 5 | 12.2 | 3 | 2 | 4 | 2 | 1 | 3 |  |  |  | 
Cc1ccc(-c2nc3sc(-c4ccc(Cl)cc4)nn3c2-c2nc3cc([N+](=O)[O-])ccc3[nH]2)cc1 |  |  |  |  |  | 26.3 | 6.25 (≈ 12.8 µM) |  |  |  | 8.85 |  |  |  |  |  |  | inactive | inactive | inactive | diameter of the inhibition zone (DIZ) (Pseudomonas aeruginosa [1]): inactive; diameter of the inhibition zone (DIZ) (Staphylococcus aureus [2]): inactive; diameter of the inhibition zone (DIZ) (Pseudomonas aeruginosa [3]): inactive; diameter of the inhibition zone (DIZ) (Salmonella typhi [5]): inactive; diameter of the inhibition zone (DIZ) (Escherichia coli [10]): inactive; diameter of the inhibition zone (DIZ) (Salmonella typhi [12]): inactive; inhibition zone (IZ) (Candida albicans [13]): inactive; inhibition zone (IZ) (Candida albicans [14]): inactive; inhibition zone (IZ) [15]: inactive; diameter of the inhibition zone (DIZ) (Staphylococcus aureus [16]): inactive; diameter of the inhibition zone (DIZ) (Escherichia coli [17]): inactive
Fc1ccc(-c2nc3sc(-c4ccc(Cl)cc4)nn3c2-c2nc3ccccc3[nH]2)cc1 | 5 | 7 | 8 | 2 | 3 | 21.7 | 3.12 (≈ 7.01 µM) | 4 | 4 | 5 | 10.7 | 1 | 1 | 3 | 3 | 3 | 3 |  |  |  | 
Cc1nn2c(-c3nc4ccccc4[nH]3)c(-c3ccc(F)cc3)nc2s1 | 2 | 2 | 3 | 2 | 2 | 19.9 | 6.25 (≈ 17.9 µM) | 4 | 3 | 4 | 10.6 | 1 | 1 | 2 | 3 | 1 | 3 |  |  |  | 
